Assays:
[1] = Inhibition of hedgehog signaling pathway in mouse NIH/3T3 cells by Gli1-luciferase reporter gene assay; assay type: cell-based; settings: NIH3T3
[2] = AUC in Sprague-Dawley rat at 1 mg/kg, iv; assay type: ADME, organism-based; parameters: dose 1 mg/kg, route intravenous; settings: plasma
Procedure, shortened: (§1)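 SD rats given a single 1 mg/kg iv dose in 5% DMA + 5% Tween-80. Plasma concentration–time data were analysed by a noncompartmental approach.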

[3] = Half life in Sprague-Dawley rat at 1 mg/kg, iv; assay type: ADME, organism-based; parameters: dose 1 mg/kg, route intravenous; settings: in vivo; procedure, shortened: as §1
[4] = Clearance in Sprague-Dawley rat at 1 mg/kg, iv; assay type: ADME, organism-based; parameters: dose 1 mg/kg, route intravenous; settings: in vivo; procedure, shortened: as §1
[5] = Volume of distribution at steady state in Sprague-Dawley rat at 1 mg/kg, iv; assay type: ADME, organism-based; parameters: dose 1 mg/kg, route intravenous; settings: Sprague-Dawley, in vivo, read-out: Vdss; procedure, shortened: as §1
[6] = (§2) Mean residence time (0 to t) in Sprague-Dawley rat at 1 mg/kg, iv; assay type: ADME, organism-based; parameters: dose 1 mg/kg, route intravenous; settings: Sprague-Dawley, in vivo; procedure, shortened: as §1
[7] = Cmax in Sprague-Dawley rat at 1 mg/kg, iv; assay type: ADME, organism-based; parameters: dose 1 mg/kg, route intravenous; settings: in vivo; procedure, shortened: as §1
[8] = Oral bioavailability in Sprague-Dawley rat at 5 mg/kg; assay type: ADME, organism-based; settings: in vivo
Procedure, shortened: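 Oral dosing of SD rats at 5 mg/kg in 0.5% HPMC + 0.3% Tween-80 (pH 2.8), with blood samples n = 3, alongside iv dosing at 1 mg/kg in 5% DMA + 5% Tween-80. Plasma concentration–time data were analysed noncompartmentally.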

[9] = Mean residence time (0 to t) in Sprague-Dawley rat at 5 mg/kg, po; assay type: ADME, organism-based; parameters: dose 5 mg/kg, route oral; settings: in vivo
Procedure, shortened: (§3)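 SD rats dosed orally at 5 mg/kg in 0.5% HPMC + 0.3% Tween-80 (pH 2.8). Blood samples (n = 3) were centrifuged at 4000 rpm for 5 min at 4 °C. Plasma concentration–time data were analysed noncompartmentally.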

[10] = Ratio of GDC-0449 IC50 to compound IC50 for hedgehog signaling pathway in mouse NIH/3T3 cells by Gli1-luciferase reporter gene assay; assay type: cell-based
[11] = AUC in Sprague-Dawley rat at 5 mg/kg, po; assay type: ADME, organism-based; parameters: dose 5 mg/kg, route oral; settings: plasma; procedure, shortened: as §3
[12] = Clearance in Sprague-Dawley rat at 5 mg/kg, po; assay type: ADME, organism-based; parameters: dose 5 mg/kg, route oral; settings: in vivo; procedure, shortened: as §3
Rattus norvegicus [13] = assay: Volume of distribution at steady state in Sprague-Dawley rat at 5 mg/kg, po; assay type: ADME, organism-based; parameters: dose 5 mg/kg, route oral; settings: in vivo; procedure, shortened: as §3
[14] = Half life in Sprague-Dawley rat at 5 mg/kg, po; assay type: ADME, organism-based; parameters: dose 5 mg/kg, route oral; settings: in vivo; procedure, shortened: as §3
[15] = Cmax in Sprague-Dawley rat at 5 mg/kg, po; assay type: ADME, organism-based; parameters: dose 5 mg/kg, route oral; settings: in vivo; procedure, shortened: as §3
Rattus norvegicus [16] = assay: as §2; assay type: ADME, organism-based; parameters: dose 1 mg/kg, route intravenous; settings: in vivo; procedure, shortened: as §1

| Structure (SMILES) | IC50 [1] | also measured |
| --- | --- | --- |
| CCNCc1ccc(C)c(NC(=O)c2ccc(Nc3ncc(C)c(-c4ccc(OC(F)(F)F)cc4)n3)cc2)c1 | 0.72 nM | – |
| Cc1ccc(CN2CCc3sccc3C2)cc1NC(=O)c1ccc(Nc2ncc(C)c(-c3ccc(OC(F)(F)F)cc3)n2)cc1 | 1.5 nM | – |
| Cc1ccc(CN2CCCCC2)cc1NC(=O)c1ccc(Nc2ncc(C)c(-c3cnn(C)c3)n2)cc1 | 5.6 nM | – |
| Cc1ccc(CN2CCCC2)cc1NC(=O)c1ccc(Nc2ncc(C)c(-c3cnn(C)c3)n2)cc1 | 9.2 nM | – |
| Cc1ccc(CN2CCN(c3ccccc3)CC2)cc1NC(=O)c1ccc(Nc2ncc(C)c(-c3ccc(OC(F)(F)F)cc3)n2)cc1 | 2 nM | – |
| Cc1ccc(CNC(C)(C)C)cc1NC(=O)c1ccc(Nc2ncc(C)c(-c3ccc(OC(F)(F)F)cc3)n2)cc1 | 0.9 nM | – |
| Cc1ccc(CN2CCN(C)CC2)cc1NC(=O)c1ccc(Nc2ncc(C)c(-c3ccc(OC(F)(F)F)cc3)n2)cc1 | 0.45 nM | – |
| Cc1ccc(CN2CCN(C)CC2)cc1NC(=O)c1ccc(Nc2ncc(C)c(-c3cnn(C)c3)n2)cc1 | 10 nM | – |
| Cc1ccc(CN2CCN(C)CC2)cc1NC(=O)c1ccc(Nc2ncc(C)c(-c3ccncc3)n2)cc1 | 0.61 nM | AUC [2]: 270 ng·h/mL; half-life [3]: 1.1 h; clearance [4]: 61.5 mL/min/kg; Vd [5]: 5.7 L/kg; MRT last [6]: 0.9 h; Cmax [7]: 580 ng/mL |
| Cc1ccc(CN(CCO)CCO)cc1NC(=O)c1ccc(Nc2ncc(C)c(-c3ccc(OC(F)(F)F)cc3)n2)cc1 | 0.47 nM | – |
| Cc1ccc(CNC(C)(C)C)cc1NC(=O)c1ccc(Nc2ncc(C)c(-c3cnn(C)c3)n2)cc1 | 18.1 nM | – |
| Cc1ccc(CN2C[C@@H](C)O[C@@H](C)C2)cc1NC(=O)c1ccc(Nc2ncc(C)c(-c3ccc(OC(F)(F)F)cc3)n2)cc1 | 0.45 nM | AUC [2]: 580 ng·h/mL; bioavailability [8]: 44.4%; half-life [3]: 9.2 h; clearance [4]: 24.9 mL/min/kg; MRT last [9]: 9.7 h; Vd [5]: 20 L/kg; Ratio IC50 [10]: 7; AUC [11]: 1300 ng·h/mL; MRT last [6]: 7.4 h; CL/F [12]: 51.9 mL/min/kg; Vdss (Rattus norvegicus [13]): 42.9 L/kg; half-life [14]: 9.5 h; Cmax [15]: 94 ng/mL; Cmax [7]: 300 ng/mL |
| Cc1ccc(CN2CCC(N3CCCCC3)CC2)cc1NC(=O)c1ccc(Nc2ncc(C)c(-c3ccc(OC(F)(F)F)cc3)n2)cc1 | 19.5 nM | – |
| Cc1ccc(CN2CCN(C(=O)C3CC3)CC2)cc1NC(=O)c1ccc(Nc2ncc(C)c(-c3ccc(OC(F)(F)F)cc3)n2)cc1 | 1.3 nM | – |
| Cc1ccc(CNCCO)cc1NC(=O)c1ccc(Nc2ncc(C)c(-c3ccc(OC(F)(F)F)cc3)n2)cc1 | 1.1 nM | – |
| Cc1ccc(CN2CCNC(=O)C2)cc1NC(=O)c1ccc(Nc2ncc(C)c(-c3ccc(OC(F)(F)F)cc3)n2)cc1 | 2 nM | – |
| Cc1ccc(CN2CC3CCN(C)C3C2)cc1NC(=O)c1ccc(Nc2ncc(C)c(-c3ccc(OC(F)(F)F)cc3)n2)cc1 (stereo not drawn) | 10.5 nM | – |
| Cc1ccc(CN2CCSCC2)cc1NC(=O)c1ccc(Nc2ncc(C)c(-c3ccc(OC(F)(F)F)cc3)n2)cc1 | 0.34 nM | Ratio IC50 [10]: 7 |
| Cc1ccc(CNc2ccccc2)cc1NC(=O)c1ccc(Nc2ncc(C)c(-c3ccc(OC(F)(F)F)cc3)n2)cc1 | 1.1 nM | – |
| Cc1ccc(CN2C[C@@H](C)O[C@@H](C)C2)cc1NC(=O)c1ccc(Nc2ncc(C)c(-c3cnn(C)c3)n2)cc1 | 8.4 nM | – |
| Cc1ccc(CN(C)C)cc1NC(=O)c1ccc(Nc2ncc(C)c(-c3ccc(OC(F)(F)F)cc3)n2)cc1 | 0.59 nM | – |
| Cc1ccc(CN2CC3CCCC3C2)cc1NC(=O)c1ccc(Nc2ncc(C)c(-c3ccc(OC(F)(F)F)cc3)n2)cc1 (stereo not drawn) | 1.6 nM | – |
| Cc1ccc(CN2CCC(O)CC2)cc1NC(=O)c1ccc(Nc2ncc(C)c(-c3cnn(C)c3)n2)cc1 | 21.2 nM | – |
| Cc1ccc(CN2CCC(O)CC2)cc1NC(=O)c1ccc(Nc2ncc(C)c(-c3ccc(OC(F)(F)F)cc3)n2)cc1 | 0.44 nM | – |

| Structure (SMILES) | IC50 [1] | also measured |
| --- | --- | --- |
| Cc1ccc(CNC2CCCC2)cc1NC(=O)c1ccc(Nc2ncc(C)c(-c3ccc(OC(F)(F)F)cc3)n2)cc1 | 1.6 nM | – |
| Cc1ccc(CN2CCC[C@@H]2CN2CCCC2)cc1NC(=O)c1ccc(Nc2ncc(C)c(-c3ccc(OC(F)(F)F)cc3)n2)cc1 | 3.9 nM | – |
| Cc1ccc(CN2CCCCC2)cc1NC(=O)c1ccc(Nc2ncc(C)c(-c3ccc(OC(F)(F)F)cc3)n2)cc1 | 1 nM | Ratio IC50 [10]: 7 |
| Cc1ccc(CN2CCC(=O)CC2)cc1NC(=O)c1ccc(Nc2ncc(C)c(-c3ccc(OC(F)(F)F)cc3)n2)cc1 | 0.28 nM | – |
| CS(=O)(=O)c1ccc(C(=O)Nc2ccc(Cl)c(-c3ccccn3)c2)c(Cl)c1 [VISMODEGIB] | 7.2 nM | half-life [3]: 1.6 h |
| CCN(CC)Cc1ccc(C)c(NC(=O)c2ccc(Nc3ncc(C)c(-c4ccc(OC(F)(F)F)cc4)n3)cc2)c1 | 0.23 nM | – |
| Cc1ccc(CN2CCOCC2)cc1NC(=O)c1ccc(Nc2ncc(C)c(-c3ccccc3)n2)cc1 | 0.68 nM | AUC [2]: 710 ng·h/mL; half-life [3]: 1 h; clearance [4]: 23.3 mL/min/kg; Vd [5]: 2.1 L/kg; MRT last [6]: 1.2 h; Cmax [7]: 840 ng/mL |
| CCCN(C)Cc1ccc(C)c(NC(=O)c2ccc(Nc3ncc(C)c(-c4ccc(OC(F)(F)F)cc4)n3)cc2)c1 | 0.93 nM | – |
| Cc1ccc(CN2C(C)(C)CCCC2(C)C)cc1NC(=O)c1ccc(Nc2ncc(C)c(-c3ccc(OC(F)(F)F)cc3)n2)cc1 | 0.76 nM | – |
| Cc1cnc(Nc2ccc(C(=O)Nc3c(C)cccc3C)cc2)nc1-c1ccc(OC(F)(F)F)cc1 | 1.3 nM | MRT last [9]: 5.1 h; MRT (Rattus norvegicus [16]): 4 h |
| Cc1ccc(CN2CCNCC2)cc1NC(=O)c1ccc(Nc2ncc(C)c(-c3ccc(OC(F)(F)F)cc3)n2)cc1 | 10.5 nM | – |
| Cc1ccc(CN(C)CCCN(C)C)cc1NC(=O)c1ccc(Nc2ncc(C)c(-c3ccc(OC(F)(F)F)cc3)n2)cc1 | 35.3 nM | – |
| Cc1ccc(CN2CCOCC2)cc1NC(=O)c1ccc(Nc2ncc(C)c(-c3cnn(C)c3)n2)cc1 | 1.3 nM | AUC [2]: 1200 ng·h/mL; bioavailability [8]: 63.6%; half-life [3]: 0.8 h; clearance [4]: 14.3 mL/min/kg; MRT last [9]: 2.4 h; Vd [5]: 0.9 L/kg; AUC [11]: 3800 ng·h/mL; MRT last [6]: 0.81 h; CL/F [12]: 23.9 mL/min/kg; Vdss (Rattus norvegicus [13]): 2.9 L/kg; half-life [14]: 1.4 h; Cmax [15]: 1500 ng/mL; Cmax [7]: 2100 ng/mL |
| CCCN(C)Cc1ccc(C)c(NC(=O)c2ccc(Nc3ncc(C)c(-c4cnn(C)c4)n3)cc2)c1 | 17.5 nM | – |
| Cc1ccc(CNCc2ccco2)cc1NC(=O)c1ccc(Nc2ncc(C)c(-c3ccc(OC(F)(F)F)cc3)n2)cc1 | 2.5 nM | – |
| Cc1ccc(CN2CCCc3ccccc32)cc1NC(=O)c1ccc(Nc2ncc(C)c(-c3ccc(OC(F)(F)F)cc3)n2)cc1 | 2.4 nM | – |
| Cc1ccc(CNCCN2CCCCC2)cc1NC(=O)c1ccc(Nc2ncc(C)c(-c3ccc(OC(F)(F)F)cc3)n2)cc1 | 33.6 nM | – |
| CCN1CCN(Cc2ccc(C)c(NC(=O)c3ccc(Nc4ncc(C)c(-c5ccc(OC(F)(F)F)cc5)n4)cc3)c2)CC1 | 0.77 nM | – |
| Cc1ccc(CN(CCO)CCO)cc1NC(=O)c1ccc(Nc2ncc(C)c(-c3cnn(C)c3)n2)cc1 | 31.9 nM | – |
| Cc1ccc(CN(C2CCCCC2)C2CCCCC2)cc1NC(=O)c1ccc(Nc2ncc(C)c(-c3ccc(OC(F)(F)F)cc3)n2)cc1 | 2.7 nM | – |
| Cc1ccc(CN2CCCC2)cc1NC(=O)c1ccc(Nc2ncc(C)c(-c3ccc(OC(F)(F)F)cc3)n2)cc1 | 0.43 nM | Ratio IC50 [10]: 7 |
| Cc1ccc(CN(CCNC(C)C)C(C)C)cc1NC(=O)c1ccc(Nc2ncc(C)c(-c3ccc(OC(F)(F)F)cc3)n2)cc1 | 10.9 nM | – |
| Cc1ccc(CN2C(C)(C)CC(=O)CC2(C)C)cc1NC(=O)c1ccc(Nc2ncc(C)c(-c3ccc(OC(F)(F)F)cc3)n2)cc1 | 0.29 nM | – |
| Cc1ccc(CN(C)C(C)C)cc1NC(=O)c1ccc(Nc2ncc(C)c(-c3ccc(OC(F)(F)F)cc3)n2)cc1 | 0.89 nM | – |

From ChEMBL document CHEMBL3112531, “Synthesis and evaluation of 4-(2-pyrimidinylamino) benzamides inhibitors of hedgehog signaling pathway” (Bioorg Med Chem Lett, 2014)
